Test results taken from ChEMBL document CHEMBL4038284, “Synthesis of novel quinoline-based 4,5-dihydro-1H-pyrazoles as potential anticancer, antifungal, antibacterial and antiprotozoal agents” (Eur J Med Chem, 2017).
Converted amounts (≈) assume the structure as drawn.

Key:
[1] = system: Leishmania panamensis; test: Antileshmanial activity against EpiR/GFP fused Leishmania panamensis MHOM/CO/87/UA140 intracellular amastigotes infected in human […] cells after 72 hrs by flow cytometric method; format: functional, cell-based; conditions: MHOM/CO/87/UA140, 72 h
Outline: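 PMA-treated U-937 cells (3 × 10^5 cells/mL) infected with stationary-phase GFP L. panamensis promastigotes (15:1), 3 h at 34 °C, then washed. After 24 h, compounds added at 50, 12.5, 3.125 and 0.78 µg/mL for 72 h at 37 °C. EC50 by Probit; triplicate, two experiments.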

[2] = system: Candida albicans; test: Antifungal activity against Candida albicans ATCC 10231 incubated for 48 hrs under dark condition by broth microdilution method; format: functional; conditions: ATCC 10231, 48 h
Outline: (§1)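 CLSI M27-A3 broth microdilution in RPMI-1640, DMSO ≤1%, compounds at 250-0.98 µg/mL final. Inoculum 1-5 × 10^3 CFU/mL. Incubated 48 h at 30 °C in a moist dark chamber, read at OD405. MIC80 and MIC50 taken from % inhibition dose-response curves (mean ± SEM, triplicate). Amphotericin B was the positive control.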

[3] = system: Neisseria gonorrhoeae; test: Antibacterial activity against beta lactamase positive Neisseria gonorrhoeae ATCC 31426 by oxidase test; format: functional
Outline: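 Agar dilution MIC on GC agar with 1% isovitalex containing increasing compound concentrations. Plates inoculated with about 1×10^4 CFU (5 µL). MIC is the lowest concentration that inhibited growth, with growth confirmed by oxidase test. Run in duplicate, repeated at least three times.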

[4] = system: Cryptococcus neoformans; test: Growth inhibition of Cryptococcus neoformans ATCC 32264 at 15.62 ug/ml incubated for 48 hrs under dark condition by broth microdilution method relative to control; format: functional; conditions: ATCC 32264, 48 h, read-out: GI
Outline: (§2)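 CLSI M27-A3 broth microdilution in RPMI-1640, DMSO ≤1%. Inoculum 1-5 × 10^3 CFU/mL. Incubated 48 h at 30 °C, dark. % inhibition = 100 − (OD405 test − sterility control)/(OD405 growth control − sterility control), with growth and sterility control wells. Triplicate.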

[5] = system: Candida albicans; test: Growth inhibition of Candida albicans ATCC 10231 at 31.25 ug/ml incubated for 48 hrs under dark condition by broth microdilution method relative to control; format: functional; conditions: ATCC 10231, 48 h, read-out: GI; outline: as §2
[6] = system: Trypanosoma cruzi; test: Antitrypanosomal activity against Trypanosoma cruzi Tulahuen intracellular amastigote harboring LacZ infected in human U937 cells after 72 hrs by CPRG/Nonidet reagent based spectrophotometric method; format: functional, cell-based; conditions: U-937, 72 h
Outline: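 U-937 cells at 2.5 × 10^5 cells/mL in RPMI-1640 with 10% serum and 0.1 µg/mL PMA were infected with β-galactosidase-transfected Tulahuen epimastigotes at 5 parasites per cell. Infected cells were exposed to 50, 12.5, 3.125 and 0.78 µg/mL for 72 h. CPRG (100 uM) and 0.1% Nonidet P-40 were added for 3 h, read at 570 nm. EC50 by Probit. Triplicate, at least two experiments; benznidazole as reference.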

[7] = system: Pseudomonas aeruginosa; test: Antibacterial activity against Pseudomonas aeruginosa ATCC 27853 after 24 hrs by resazurin dye based microdilution assay; format: functional; conditions: ATCC 27853, 24 h
Outline: (§3)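 MIC taken as the lowest concentration giving visible inhibition and/or by resazurin (1 mg/mL). Gentamicin was the control. Run in duplicate, repeated at least three times.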

[8] = system: Candida albicans; test: Growth inhibition of Candida albicans ATCC 10231 at 62.5 ug/ml incubated for 48 hrs under dark condition by broth microdilution method relative to control; format: functional; conditions: ATCC 10231, 48 h, read-out: GI; outline: as §2
[9] = system: Cryptococcus neoformans; test: Antifungal activity against Cryptococcus neoformans ATCC 32264 incubated for 48 hrs under dark condition by broth microdilution method; format: functional; conditions: ATCC 32264, 48 h; outline: as §1
[10] = system: Candida albicans; test: Growth inhibition of Candida albicans ATCC 10231 at 3.4 ug/ml incubated for 48 hrs under dark condition by broth microdilution method relative to control; format: functional; conditions: ATCC 10231, 48 h, read-out: GI
[11] = system: Cryptococcus neoformans; test: Growth inhibition of Cryptococcus neoformans ATCC 32264 at 3.4 ug/ml incubated for 48 hrs under dark condition by broth microdilution method relative to control; format: functional; conditions: ATCC 32264, 48 h, read-out: GI
[12] = system: Plasmodium falciparum; test: Antiplasmodial activity against chloroquine-sensitive Plasmodium falciparum 3D7 assessed as reduction in parasitic LDH activity after 48 hrs by Malstat reagent based […] method; format: functional; conditions: 3D7, 48 h
Outline: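 Unsynchronized P. falciparum 3D7 at 0.5% parasitemia and 1% hematocrit in RPMI with 3% Albumax II. Exposed to 100, 25, 6.25 and 1.56 µg/mL for 48 h at 37 °C under 90% N2/5% CO2/5% O2. After three freeze-thaw cycles, LDH measured with Malstat and NBT/PES, 1 h in the dark, read at 650 nm. IC50 by Probit; triplicate, ≥2 experiments.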

[13] = system: Cryptococcus neoformans; test: Growth inhibition of Cryptococcus neoformans ATCC 32264 at 7.8 ug/ml incubated for 48 hrs under dark condition by broth microdilution method relative to control; format: functional; conditions: ATCC 32264, 48 h, read-out: GI; outline: as §2
[14] = system: Klebsiella pneumoniae; test: Antibacterial activity against carbapenemase positive Klebsiella pneumoniae BAA 1705 after 24 hrs by resazurin dye based microdilution assay; format: functional; conditions: BAA 1705, 24 h; outline: as §3
[15] = system: Escherichia coli; test: Antibacterial activity against Escherichia coli ATCC 25922 after 24 hrs by resazurin dye based microdilution assay; format: functional; conditions: ATCC 25922, 24 h; outline: as §3
[16] = system: Candida albicans; test: Growth inhibition of Candida albicans ATCC 10231 at 15.62 ug/ml incubated for 48 hrs under dark condition by broth microdilution method relative to control; format: functional; conditions: ATCC 10231, 48 h, read-out: GI; outline: as §2
[17] = system: Cryptococcus neoformans; test: Growth inhibition of Cryptococcus neoformans ATCC 32264 at 125 ug/ml incubated for 48 hrs under dark condition by broth microdilution method relative to control; format: functional; conditions: ATCC 32264, 48 h, read-out: GI; outline: as §2
[18] = system: Staphylococcus aureus; test: Antibacterial activity against vancomycin-intermediate Staphylococcus aureus after 24 hrs by resazurin dye based microdilution assay; format: functional; outline: as §3
[19] = system: Klebsiella pneumoniae; test: Antibacterial activity against ESBL positive Klebsiella pneumoniae ATCC 700603 after 24 hrs by resazurin dye based microdilution assay; format: functional; conditions: Klebsiella pneumoniae, 700603, 24 h; outline: as §3
[20] = system: Cryptococcus neoformans; test: Growth inhibition of Cryptococcus neoformans ATCC 32264 at 31.25 ug/ml incubated for 48 hrs under dark condition by broth microdilution method relative to control; format: functional; conditions: ATCC 32264, 48 h, read-out: GI; outline: as §2
[21] = system: Cryptococcus neoformans; test: Growth inhibition of Cryptococcus neoformans ATCC 32264 at 62.5 ug/ml incubated for 48 hrs under dark condition by broth microdilution method relative to control; format: functional; conditions: ATCC 32264, 48 h, read-out: GI; outline: as §2
[22] = system: Candida albicans; test: Growth inhibition of Candida albicans ATCC 10231 at 125 ug/ml incubated for 48 hrs under dark condition by broth microdilution method relative to control; format: functional; conditions: ATCC 10231, 48 h, read-out: GI; outline: as §2
[23] = system: Cryptococcus neoformans; test: Growth inhibition of Cryptococcus neoformans ATCC 32264 at 250 ug/ml incubated for 48 hrs under dark condition by broth microdilution method relative to control; format: functional; conditions: ATCC 32264, 48 h, read-out: GI; outline: as §2
[24] = system: U-937; test: Cytotoxicity against human U937 cells after 72 hrs by MTT assay; format: cell-based; conditions: u-937, 72 h
Outline: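 Exponentially growing U-937 at 1 × 10^5 cells/mL in RPMI-1640 with 10% FBS were exposed to 200, 50, 12.5 and 3.125 µg/mL for 72 h at 37 °C, 5% CO2. MTT for 3 h, stopped with isopropanol/SDS, formazan read at 570 nm, blank-corrected. LC50 by Probit from % viability against untreated cells. Triplicate, at least two independent experiments.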

[25] = system: Staphylococcus aureus; test: Antibacterial activity against methicillin-resistant Staphylococcus aureus ATCC 43300 after 24 hrs by resazurin dye based microdilution assay; format: functional; conditions: ATCC 43300, 24 h
Outline: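 Broth microdilution in Mueller Hinton broth, inoculum 5 × 10^5 – 8 × 10^5. Compound stocks diluted in MHB with 5% DMSO and 0.1% Tween 80. Incubation 24 h at 35-37 °C. MIC is the lowest concentration with visible growth inhibition and/or by resazurin (1 mg/mL) read-out. Gentamicin as control. Run in duplicate, replicated at least three times.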

[26] = system: Candida albicans; test: Growth inhibition of Candida albicans ATCC 10231 at 7.8 ug/ml incubated for 48 hrs under dark condition by broth microdilution method relative to control; format: functional; conditions: ATCC 10231, 48 h, read-out: GI; outline: as §2
[27] = system: Candida albicans; test: Growth inhibition of Candida albicans ATCC 10231 at 250 ug/ml incubated for 48 hrs under dark condition by broth microdilution method relative to control; format: functional; conditions: ATCC 10231, 48 h, read-out: GI; outline: as §2
[28] = system: Staphylococcus aureus; test: Antibacterial activity against methicillin-sensitive Staphylococcus aureus ATCC 25923 after 24 hrs by resazurin dye based microdilution assay; format: functional; conditions: ATCC 25923, 24 h; outline: as §3

| SMILES | EC50 [1] [µg/mL] | MIC50 [2] [µg/mL] | MIC80 [2] [µg/mL] | MIC [3] [µg/mL] | inhibition of growth at 15.62 µg/mL [4] [%] | inhibition of growth at 31.25 µg/mL [5] [%] | EC50 [6] [µg/mL] | MIC [7] [µg/mL] | inhibition of growth at 62.5 µg/mL [8] [%] | MIC50 [9] [µg/mL] | MIC80 [9] [µg/mL] | inhibition of growth at 3.4 µg/mL [10] [%] | inhibition of growth at 3.4 µg/mL [11] [%] | EC50 [12] [µg/mL] | inhibition of growth at 7.8 µg/mL [13] [%] | MIC [14] [µg/mL] | MIC [15] [µg/mL] | inhibition of growth at 15.62 µg/mL [16] [%] | inhibition of growth at 125 µg/mL [17] [%] | MIC [18] [µg/mL] | further results |
| --- | --- | --- | --- | --- | --- | --- | --- | --- | --- | --- | --- | --- | --- | --- | --- | --- | --- | --- | --- | --- | --- |
| COc1cc(C2=NN(c3ccccc3)C(c3cccc(Nc4ccnc5cc(Cl)ccc45)c3)C2)cc(OC)c1OC (stereo not given) | 13.4 (≈ 23.7 µM) | 250 (≈ 442 µM) | ≥ 250 | > 1000 | 0.13 | 13.4 | 21.6 (≈ 38.2 µM) | > 1000 | 23.4 | 250 (≈ 442 µM) | ≥ 250 | 4.16 | 0 | 15.5 (≈ 27.4 µM) | 0 | > 1000 | > 1000 | 11.6 | 18.3 | > 1000 | MIC [19]: > 1000 µg/mL; inhibition of growth at 31.25 µg/mL [20]: 1.65%; inhibition of growth at 62.5 µg/mL [21]: 16.2%; inhibition of growth at 125 µg/mL [22]: 42.3%; inhibition of growth at 250 µg/mL [23]: 58.6%; LC50 [24]: > 200 µg/mL; MIC [25]: > 1000 µg/mL; inhibition of growth at 7.8 µg/mL [26]: 6.63%; inhibition of growth at 250 µg/mL [27]: 60.5%; MIC [28]: > 1000 µg/mL |
| CC(=O)N1N=C(c2ccc(C)cc2)CC1c1cccc(Nc2ccnc3cc(Cl)ccc23)c1 (stereo not given) | 1.55 (≈ 3.41 µM) | 250 (≈ 549 µM) | ≥ 250 | > 1000 | 29.6 | 32.2 | 1.62 (≈ 3.56 µM) | > 1000 | 35.9 | 125 (≈ 275 µM) | 250 (≈ 549 µM) | 15.9 | 13.2 | 17.5 (≈ 38.5 µM) | 29.2 | > 1000 | > 1000 | 31.4 | 54.7 | > 1000 | MIC [19]: > 1000 µg/mL; inhibition of growth at 31.25 µg/mL [20]: 33.7%; inhibition of growth at 62.5 µg/mL [21]: 42.9%; inhibition of growth at 125 µg/mL [22]: 46.2%; inhibition of growth at 250 µg/mL [23]: 100%; LC50 [24]: 4.4 µg/mL (≈ 9.67 µM); MIC [25]: > 1000 µg/mL; inhibition of growth at 7.8 µg/mL [26]: 20.6%; inhibition of growth at 250 µg/mL [27]: 67.8%; MIC [28]: > 1000 µg/mL |
